Calls of active or inactive are those of the source. The rule behind the calls is not given here.
Legend:
[1] = target: T1, Tyrosine-protein phosphatase non-receptor type 1 (Homo sapiens, UniProt P18031); experiment: Inhibition of GST-tagged human PTP1B expressed in Escherichia coli using pNPP substrate assessed as reduction in p-nitrophenol release
T1 sequence (P18031 whole entry): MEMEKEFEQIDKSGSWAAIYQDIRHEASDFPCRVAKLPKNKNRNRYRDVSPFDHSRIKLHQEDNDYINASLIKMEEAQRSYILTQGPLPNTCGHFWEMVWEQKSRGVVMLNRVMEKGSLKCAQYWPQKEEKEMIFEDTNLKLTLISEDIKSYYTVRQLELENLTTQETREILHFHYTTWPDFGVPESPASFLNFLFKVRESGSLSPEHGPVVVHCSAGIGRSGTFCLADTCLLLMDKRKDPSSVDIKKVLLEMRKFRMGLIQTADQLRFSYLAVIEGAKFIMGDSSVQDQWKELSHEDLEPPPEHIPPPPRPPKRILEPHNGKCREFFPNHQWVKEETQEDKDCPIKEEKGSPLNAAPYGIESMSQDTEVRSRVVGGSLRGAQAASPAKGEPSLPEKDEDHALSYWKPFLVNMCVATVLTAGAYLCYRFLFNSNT
Summary of the method: (§1)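 Compounds were dissolved in MeOH as dilution series, dispensed in triplicate and dried. Residues were taken up in DMSO in 50 mM Tris/50 mM bis-Tris buffer with 100 mM NaCl, pH 7.0, at 25 °C. Final conditions were 10% DMSO, 1 mM EDTA, 0.5 mM pNPP and 2 mM DTT. After a 10 min preincubation, recombinant human PTP1B (0.05 μg/well) was added to start the reaction. A405 was read every 30 s for 10 min. Inhibition was calculated from the rate slope against the blank, and IC50 from dose–response curves.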

[2] = target: T2, Tyrosine-protein phosphatase non-receptor type 1 (Homo sapiens) (UniProt P18031); experiment: (§2) Inhibition of recombinant human PTP1B preincubated for 10 mins followed by protein addition using pNPP substrate; summary of the method: as §1
T2 sequence (whole entry): T1 sequence (P18031 whole entry)

[3] = target: T1, Tyrosine-protein phosphatase non-receptor type 1; experiment: as §2; summary of the method: as §1
[4] = test system: Saccharomyces cerevisiae; experiment: Inhibition of Saccharomyces cerevisiae alpha-glucosidase type-1 pre-incubated for 10 mins before pNPG substrate addition assessed as reduction in p-nitrophenol release
Summary of the method: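 Dried residues were dissolved in 25% DMSO in 0.1 M phosphate buffer, pH 6.9, at 25 °C. α-Glucosidase was added to 0.25 U/mL final (6.25% DMSO final) and preincubated for 10 min. The reaction was started with pNPG (1.25 mM final). A405 was read every 30 s for 10 min, and inhibition was taken from the cleavage rate relative to the blank.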

Question: COc1cc(O)c2c3c1-c1ccc(O)cc1[C@@H]1Oc4ccccc4[C@@H](CC2=O)[C@@H]31 was tested. Which IC50 [1] did it give?
Answer: The IC50 was 3.5 to 7.6 µM.

Question: How did the inhibition [2] turn out when CC(C)=CCC[C@H](C)[C@@H]1CC[C@@H](C)c2c1cc(C(=O)O)c(O)c2O was run?
Answer: The inhibition was “Active”.

Question: For CC(C)=CCC(=O)OC[C@H](C)CCC[C@H](C)[C@@H]1CC[C@@H](C)c2c(O)cc(C(=O)O)cc21, which inhibition [2] is on record?
Answer: Its inhibition is “Active”.

Question: Which IC50 [1] does the source give for O=C1C[C@]2(O)c3ccccc3O[C@H]3c4cc(O)ccc4-c4c(O)cc(O)c1c4[C@@H]32 [OHIOENSIN F] here?
Answer: The IC50 was 3.5 to 7.6 µM.

Question: How did the IC50 [3] turn out when CC(C)CC(=O)OC[C@H](C)CCC[C@H](C)[C@@H]1CC[C@@H](C)c2c1cc(C(=O)O)c(O)c2O was run?
Answer: Its IC50 is 3.44 µM.

Question: For C=C1CC[C@@H]2[C@H]1[C@H]1[C@@H](C(C)CC(=O)C=C(C)C)CC[C@]12C (stereo partly specified), which IC50 [1] is on record?
Answer: The IC50 was 5.9 µM.

Question: CCCC(=O)OC[C@H](C)CCC[C@H](C)[C@@H]1CC[C@@H](C)c2c1cc(C(=O)O)c(O)c2O was tested. Which IC50 [3] did it give?
Answer: Its IC50 is 7.67 µM.

Question: Which inhibition [4] does the source give for COc1cc(O)c2c(c1)O[C@H](c1ccc(O)cc1)CC2=O here?
Answer: Its inhibition is “Active”.

Question: Which inhibition [4] does the source give for C/C(=C\CC[C@H](C)[C@@H]1CC[C@@H](C)c2c(O)cc(C(=O)O)cc21)CO here?
Answer: The inhibition was “Active”.

Question: With C[C@H](CCC[C@H](C)[C@@H]1CC[C@@H](C)c2c1cc(C(=O)O)c(O)c2O)COC(=O)/C=C/c1ccc(O)c(O)c1 as the compound, how does the inhibition [2] read?
Answer: Its inhibition is “Active”.

Question: With OC[C@H]1O[C@@H](O[C@@H]2c3ccccc3[C@H](O)C[C@H]2O)[C@H](O)[C@@H](O)[C@@H]1O as the compound, how does the IC50 [1] read?
Answer: The IC50 was 5.5 µM.

Question: Which inhibition [2] does the source give for COc1cc(/C=C/C(=O)OC[C@H](C)CCC[C@H](C)[C@@H]2CC[C@@H](C)c3c2cc(C(=O)O)c(O)c3O)ccc1O here?
Answer: The inhibition was “Active”.

Question: For C[C@H](CCC[C@H](C)[C@@H]1CC[C@@H](C)c2c(O)cc(C(=O)O)cc21)COC(=O)CCc1ccccc1, which inhibition [2] is on record?
Answer: Its inhibition is “Active”.

Question: For C/C(C=O)=C\CC[C@H](C)[C@@H]1CC[C@@H](C)c2c(O)cc(C(=O)O)cc21, which inhibition [4] is on record?
Answer: Its inhibition is “Active”.

Question: For O=C1C[C@@H]2c3ccccc3O[C@H]3c4cc(O)ccc4-c4c(O)cc(O)c1c4[C@H]23 [OHIOENSIN A], which IC50 [1] is on record?
Answer: The IC50 was 3.5 to 7.6 µM.

Question: C[C@@H](CO)CCC[C@H](C)[C@@H]1CC[C@@H](C)c2c(O)cc(C(=O)O)cc21 was tested. Which inhibition [4] did it give?
Answer: Its inhibition is “Active”.

Question: C[C@H](CCC[C@H](C)[C@@H]1CC[C@@H](C)c2c(O)cc(C(=O)O)cc21)COC(=O)/C=C/c1ccccc1 was tested. Which IC50 [3] did it give?
Answer: Its IC50 is 6.27 µM.

Question: C=C(CCC=C(C)C)[C@H]1CC[C@]2(C)CCCC(=C)[C@H]2C1 [LOBOPHYTUMIN C] was tested. Which IC50 [1] did it give?
Answer: Its IC50 is 7.8 µM.

Question: C[C@@H](CO)CCC[C@H](C)[C@@H]1CC[C@@H](C)c2c1cc(C(=O)O)c(O)c2O was tested. Which IC50 [3] did it give?
Answer: Its IC50 is 1260 µM.

Question: How did the IC50 [1] turn out when CC1=CCC[C@H]2[C@@H](C)[C@@](C)(CC3=C(O)C(=O)C=C(CCCS(=O)(=O)O)C3=O)CC[C@]12C was run?
Answer: The IC50 was 1.5 µM.

Question: For O=C1c2c(O)cc(O)c3c2[C@@H]2[C@@H](c4ccccc4O[C@H]2c2cccc(O)c2-3)[C@H]1O [OHIOENSIN G], which IC50 [1] is on record?
Answer: The IC50 was 3.5 to 7.6 µM.

Reference: ChEMBL document CHEMBL4477171, “Identification of PTP1B and α-Glucosidase Inhibitory Serrulatanes from Eremophila spp. by Combined use of Dual High-Resolution PTP1B and α-Glucosidase Inhibition Profiling and HPLC-HRMS-SPE-NMR” (J Nat Prod, 2016)
